Experimental data published in ChEMBL document CHEMBL1139377, “Induced association of mu opioid (MOP) and type 2 cholecystokinin (CCK2) receptors by novel bivalent ligands” (J Med Chem, 2009).

What was measured:
[1] = target: T1, Gastrin/cholecystokinin type B receptor (Homo sapiens) (UniProt P32239); assay: Binding affinity to CCK2 receptor expressed in CHO cells assessed per mg of protein; type: cell-based
T1 sequence (whole entry): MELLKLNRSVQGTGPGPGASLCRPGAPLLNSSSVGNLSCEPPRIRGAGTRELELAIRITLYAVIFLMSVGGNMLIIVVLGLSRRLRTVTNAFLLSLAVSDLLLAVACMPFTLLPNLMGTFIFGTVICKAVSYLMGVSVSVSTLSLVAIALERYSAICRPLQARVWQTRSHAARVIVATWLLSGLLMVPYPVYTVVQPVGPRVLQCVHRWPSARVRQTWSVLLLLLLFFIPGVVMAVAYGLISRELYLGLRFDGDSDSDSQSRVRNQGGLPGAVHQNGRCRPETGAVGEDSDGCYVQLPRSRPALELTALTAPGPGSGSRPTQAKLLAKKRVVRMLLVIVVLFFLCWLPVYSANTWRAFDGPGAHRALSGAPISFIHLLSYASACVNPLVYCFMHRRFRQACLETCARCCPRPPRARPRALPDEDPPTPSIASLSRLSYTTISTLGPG
Summary of the method: (§1)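 Membranes came from CHO-K1 cells stably expressing CCK2 receptor alone or with MOP receptor. They were incubated with 125I-D-Tyr-Gly-[(Nle28,31)CCK-26-33] (1-5 pM) plus increasing unlabeled ligand for 90 min at room temperature in KRH, pH 7.4, with 0.2% BSA and soybean trypsin inhibitor. Nonspecific binding was set with 1 μM CCK. Bound ligand was filtered and gamma counted; Ki and Bmax (pmol/mg protein) were taken from LIGAND analysis. Mean±S.E.M., 3-5 experiments.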

[2] = target: T1, Gastrin/cholecystokinin type B receptor (Homo sapiens); assay: Binding affinity to CCK2R-MOPR coexpressed in CHO cells assessed per mg of protein by [125I] CCK-26-33 displacement assay; type: cell-based; summary of the method: as §1
[3] = target: T2, Gastrin/cholecystokinin type B receptor (Homo sapiens, UniProt P32239); assay: Activity at CCK2R-MOPR coexpressed in CHO cells co-transfected with delta-6-Galphaqi4-myr assessed as intracellular calcium release by FLIPR; type: functional, cell-based
T2 sequence (P32239 whole entry): T1 sequence (whole entry)
Summary of the method: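 CHO cells stably expressing CCK2R were grown to 90% confluence, then transiently co-transfected by lipofectamine with MOPR and chimeric Gqi4-myr constructs. After 24 h they were seeded into 96-well plates and used the next day. Ca2+ mobilization was read with a FLIPR calcium kit on a FlexStation3, giving EC50 (nM); number of runs in parentheses.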

[4] = target: T2, Gastrin/cholecystokinin type B receptor; assay: Displacement of [125I]CCK-26-33 from CCK2 receptor expressed in CHO cells; type: cell-based
Summary of the method: (§2)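 CHO-K1 cell lines stably expressing CCK2 receptor alone or with MOP receptor; receptor-enriched membranes from density gradient centrifugation. (1-5 pM) and increasing concentrations of unlabeled ligand, 90 min, room temperature, KRH pH 7.4 with 0.2% BSA and soybean trypsin inhibitor. Filtration, gamma counting; nonsaturable binding with 1 μM CCK. Ki from LIGAND analysis; 3-5 independent experiments.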

Mu-type opioid receptor [5] = target: T3, Mu-type opioid receptor (Homo sapiens, UniProt P35372); assay: Displacement of [3H]DAMGO from mu opioid receptor expressed in CHO cells; type: cell-based
Summary of the method: (§3)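 Membranes came from CHO cells stably expressing MOP receptor alone or with CCK2 receptor. They were incubated with [3H]DAMGO (0.4 nM) plus increasing unlabeled ligand for 2 h at room temperature in KRH, pH 7.4, with 0.2% BSA and soybean trypsin inhibitor. Nonspecific binding was set with 1 μM DAMGO. Samples were filtered on PEI-soaked GF/C and scintillation counted; Ki and Bmax (pmol/mg protein) came from LIGAND analysis. Mean±S.E.M., 3-5 experiments.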

Mu-type opioid receptor [6] = target: T3, Mu-type opioid receptor; assay: Binding affinity to mu opioid receptor expressed in CHO cells assessed per mg of protein; type: cell-based; summary of the method: as §3
[7] = target: T2, Gastrin/cholecystokinin type B receptor; assay: Displacement of [125I]CCK-26-33 from CCK2R-MOPR coexpressed in CHO cells; type: cell-based; summary of the method: as §2
Mus musculus [8] = assay: Antinociceptive activity in icv dosed ICR mouse by tail flick assay; type: functional
Summary of the method: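 Male ICR mice (17-25 g) received i.c.v. injections (5 μL, under 1% DMSO) while conscious. Radiant-heat tail flick was measured at peak time from a 10-60 min time course, expressed as %MPE. At least three groups of 8-10 mice per dose-response, each mouse used once. ED50 (pmol/mouse) with 95% CI came from nonlinear regression.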

Mus musculus [9] = assay: Antinociceptive activity in icv dosed ICR mouse after 24 hrs by tail flick assay; type: functional
Summary of the method: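 24 h tolerance in male ICR mice: the day-1 ED80 i.c.v. dose (5 μL, under 1% DMSO) was given again 24 h later to the same mouse, after confirming antinociception had returned to baseline. Radiant-heat tail flick was read at peak time (10-20 min) and expressed as %MPE.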

T3 sequence (P35372 whole entry): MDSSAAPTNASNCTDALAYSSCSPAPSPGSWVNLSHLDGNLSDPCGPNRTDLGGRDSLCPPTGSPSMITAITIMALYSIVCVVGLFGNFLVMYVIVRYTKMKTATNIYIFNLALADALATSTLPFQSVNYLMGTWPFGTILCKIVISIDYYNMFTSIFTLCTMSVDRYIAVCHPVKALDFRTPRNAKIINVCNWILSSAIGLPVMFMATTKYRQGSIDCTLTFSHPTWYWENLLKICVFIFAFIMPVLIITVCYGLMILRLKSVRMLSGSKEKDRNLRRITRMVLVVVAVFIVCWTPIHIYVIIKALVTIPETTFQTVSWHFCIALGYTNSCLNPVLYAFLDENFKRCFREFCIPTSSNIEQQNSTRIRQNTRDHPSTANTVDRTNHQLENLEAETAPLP

SMILES	Bmax [1] [pmol]	Bmax [2] [pmol]	EC50 [3] [µM]	Ki [4] [µM]	Ki (Mu-type opioid receptor [5]; read-out: Ki) [µM]	Bmax (Mu-type opioid receptor [6]) [pmol]	Ki [7] [µM]	ED50 (Mus musculus [8]) [pmol]	ED50 (Mus musculus [9]) [pmol]	Ki (Mu-type opioid receptor [5]; cho)
CNC(=O)COCC(=O)NCCCCCCNC(=O)COCC(=O)NCCOc1cccc(NC(=O)N[C@@H]2N=C(c3ccccc3)c3ccccc3N(C)C2=O)c1	16	9.5	< 10	–	–	–	–	–	–	–
CN1C(=O)[C@H](NC(=O)Nc2cccc(OCCNC(=O)COCC(=O)NNC(=O)COCC(=O)N[C@H]3CC[C@@]4(O)[C@H]5Cc6cc(O)cc7c6[C@@]4(CCN5C)[C@H]3O7)c2)N=C(c2ccccc2)c2ccccc21	16	9.5	–	0.356	0.0083	9.8	0.057	47.41	84.45	–
CN1C(=O)[C@H](NC(=O)Nc2cccc(OCCNC(=O)COCC(=O)NCCCCCCNC(=O)COCC(=O)N[C@H]3CC[C@@]4(O)[C@H]5Cc6cc(O)cc7c6[C@@]4(CCN5C)[C@H]3O7)c2)N=C(c2ccccc2)c2ccccc21	18.5	10.9	–	0.26	0.0294	7.4	0.077	2020	64.33	–
CN1C(=O)[C@H](NC(=O)Nc2cccc(OCCNC(=O)COCC(=O)NCCNC(=O)COCC(=O)N[C@H]3CC[C@@]4(O)[C@H]5Cc6cc(O)cc7c6[C@@]4(CCN5C)[C@H]3O7)c2)N=C(c2ccccc2)c2ccccc21	10.3	12.4	0.119	0.071	0.0057	7.7	0.033	390	71.29	–
CN1C(=O)[C@H](NC(=O)Nc2cccc(OCCNC(=O)COCC(=O)N[C@H]3CC[C@@]4(O)[C@H]5Cc6cc(O)cc7c6[C@@]4(CCN5C)[C@H]3O7)c2)N=C(c2ccccc2)c2ccccc21	14	9.3	–	0.223	0.0241	12.4	0.21	3036	57.31	–
C[C@@H](NC(=O)[C@@H](N)Cc1ccc(O)cc1)C(=O)NCC(=O)N(C)[C@@H](Cc1ccccc1)C(=O)NCCO [DAMGO]	–	–	0.00266	–	–	9.2	–	–	–	–
CNC(=O)COCC(=O)NCCCCNC(=O)COCC(=O)N[C@H]1CC[C@@]2(O)[C@H]3Cc4cc(O)cc5c4[C@@]2(CCN3C)[C@H]1O5	–	–	0.572	–	–	9.3	–	51.93	40.74	29.8
Cc1cccc(NC(=O)N[C@@H]2N=C(c3ccccc3)c3ccccc3N(C)C2=O)c1	14.4	9.1	–	–	–	–	–	–	–	–
